Experimental findings from PMC2574997 (Journal of medicinal chemistry, 2008) are described below.

For data set [1], the system named is MCF-10A cells. Description: Cellular motility assay. The settings on record: pure compounds, dose response, total area, 20 h. The data set is classed as cell-based, human.
Data set [2] addresses PKCα (Mus musculus, UniProt P20444). Briefly: Competition with [3H]PDBU binding to PKCα. The conditions noted are these: for Ratio Ki crude/Ki pure: relative to unresolved library E/Z mixture. The method in brief: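 Partially purified mouse PKCα; test compound in DMSO competed with [3H]PDBU. Pure compounds ran 6–7 ligand concentrations; ID50 from sigmoidal fit; Ki = ID50/(1+L/Kd). Crude library mixtures (unresolved E/Z) were tested at a single 1 μM, with Ki calculated from that concentration. The ratio compares crude with pure Ki. Triplicates per concentration; ≥3 independent experiments; mean ± SEM.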

Data set [3] has as its system GFP-tagged PKCα, β, δ and ε. Description: Translocation of GFP-tagged PKC isoforms in CHO cells. The settings on record: living CHO cells, 300 nM, confocal microscopy. The format is cell-based, Chinese hamster. The method in brief: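 PKC isoforms were subcloned into a modified pEGFP-N1 plasmid to give GFP-tagged proteins, which were over-expressed in CHO cells. Localization was followed in real time by confocal microscopy before and after ligand treatment, with membrane translocation from cytosol taken as activation.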

For data set [4], the system named is AP-1. Briefly: AP-1 luciferase assay. The format is cell-based, Balb/C. The conditions noted are these: pure DAG-lactone 100 ng/mL, 18 h, normalized to TPA 10 ng/mL; L2-C11: both E- and Z-isomers.
The subject of data set [5] is LNCaP cells. Briefly: Apoptosis and radiosensitization in LNCaP cells. The format is cell-based, human. The conditions noted are these: 10 and 20 μM, 16 h pretreatment, 24 h post radiation (20 Gy). The method in brief:
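LNCaP human prostate cancer cells were grown at 37°C, 5% CO2 in RPMI-1640 with 10% FCS, 2 mM L-glutamine, antibiotics and 10 mM HEPES (pH 7.2). FCS was replaced by 0.2% human albumin 24 h before the experiment. Cells were pretreated 16 h with test compound (10 or 20 μM), then irradiated (20 Gy). They were fixed 24 h later and stained with bis-benzimide. Cells with ≥3 apoptotic bodies were scored apoptotic by fluorescence microscopy. Mean of two experiments ± standard deviation.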

Data set [6] concerns JB6 cells. Description: Anchorage independent transformation in soft agar. The format is cell-based, Balb/C. The settings on record: DAG-lactone 100 ng/mL, 14 days, normalized to TPA 10 ng/mL; L2-C11: both E- and Z-isomers. In short, it runs like this:
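JB6 cells (10^4) suspended in 0.33% top agar containing DMSO, TPA (10 ng/mL) or test compound (100 ng/mL), layered over 0.5% bottom agar also containing compound. Anchorage-independent colonies counted after 14 days by automated image analysis; colonies >8 cells scored as transformed. Four independent plates seeded. Mean colony number reported relative to TPA as 100%.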

For data set [7], the system named is α-secretase. Description: α-Secretase activation, secreted sAPPα by immunoblot densitometry in W4 cells. The format is cell-based, rat. The settings on record: crude sample or control, 1 μM. (In western blotting, separated proteins are transferred to a membrane and probed.)
[8] abbreviates: Library 2, pure sample = E-isomer.
Where [9] appears, read: Library 1, pure sample = E-isomer.
The mark [10] stands for this setting: Library 1, pure sample = Z-isomer.

Like-named read-outs stand apart in the source and are kept apart here.

As to `CCCCC(CC)C(=O)OCC1(CO)C/C(=C\c2ccc(F)c(Br)c2)C(=O)O1` (centres unmarked) [L2-C12, (E)-{4-[(3-Bromo-4-fluorophenyl)methylene]-2-(hydroxymethyl)-5-oxo-2-2,3-dihydrofuryl}methyl 2-ethylhexanoate], the “induction of cell motility” value in data set [1] is “induced cell motility”. In data set [2] (setting [8]), the “Ratio Ki crude/Ki pure” value was 2.9. Besides, in data set [3], the “translocation of PKC isozymes α, β, δ and ε” value was “translocated very quickly”. For the compound `COc1ccc(/C=C2\CC(CO)(COC(=O)c3c(C(C)C)cc(C(C)C)cc3C(C)C)OC2=O)cc1` (centres unmarked) [L1-F12, (E)-{2-(Hydroxymethyl)-4-[(4-methoxyphenyl)methylene]-5-oxo-2-2,3-dihydrofuryl}methyl 2,4,6-tris(methylethyl)benzoate], the “Ratio Ki crude/Ki pure” value in data set [2] (setting [9]) was found to be 24.6. As to `COc1ccc(/C=C2\CC(CO)(COC(=O)c3ccc(N(C)C)cc3)OC2=O)cc1` (centres unmarked) [L1-F5, (E)-{2-(Hydroxymethyl)-4-[(4-methoxyphenyl)methylene]-5-oxo-1-2,3-dihydrofuryl}methyl 4-(dimethylamino)benzoate], the “Ratio Ki crude/Ki pure” value in data set [2] (setting [9]) was found to be 7.5. With `CCCC(CCC)C(=O)OCC1(CO)C/C(=C\c2ccc(C(F)(F)F)cc2)C(=O)O1` (centres unmarked) [L2-B4, (E)-(2-(Hydroxymethyl)-5-oxo-4-{[4-(trifluoromethyl)phenyl]methylene}-2-2,3-dihydrofuryl)methyl 2-propylpentanoate], the “AP-1 activation (AP-1 dependent luciferase activity)” value (shortened to “AP-1 activation”) in data set [4] is “very strong AP-1 transcription factor activation”. Further, the “Ratio Ki crude/Ki pure” value in data set [2] (setting [8]) is given as 5.6. The induction of apoptosis entry in data set [5] is given as “induction of apoptosis”. Also, the “transforming activity (anchorage independent colonies)” value (shortened to “transforming activity”) in data set [6] is recorded as “minimal transforming properties”.

For `CCC(C(=O)OCC1(CO)C/C(=C\c2ccc(-c3ccc(C(F)(F)F)cc3)cc2)C(=O)O1)c1ccccc1` (centres unmarked) [L2-D6, (E)-[2-(Hydroxymethyl)-5-oxo-4-({4-[4-(trifluoromethyl)phenyl]phenyl}methylene)-2-2,3-dihydrofuryl]methyl 2-phenylbutanoate], the “induction of cell motility” value in data set [1] is listed as “mimics L2-C12 in terms of inducing cell motility”. In data set [2] (setting [8]), the “Ratio Ki crude/Ki pure” value is recorded as 5.8. Regarding `CN(C)c1ccc(/C=C2\CC(CO)(COC(=O)c3ccc(N(C)C)cc3)OC2=O)cc1` (centres unmarked) [L1-E5, (E)-(4-{[4-(Dimethylamino)phenyl]methylene}-2-(hydroxymethyl)-5-oxo-2-2,3-dihydrofuryl)methyl 4-(dimethylamino)benzoate], the “Ratio Ki crude/Ki pure” value in data set [2] (setting [9]) worked out at 10.6.

Regarding `COc1ccc(/C=C2\CC(CO)(COC(=O)c3ccc(OC)cc3)OC2=O)cc1` (centres unmarked) [L1-F6, (E)-{2-(Hydroxymethyl)-4-[(4-methoxyphenyl)methylene]-5-oxo-1-2,3-dihydrofuryl}methyl 4-methoxybenzoate], the “Ratio Ki crude/Ki pure” value in data set [2] (setting [9]) was determined as 2.6. Regarding `COc1ccc(C(=O)OCC2(CO)C/C(=C\c3ccc([N+](=O)[O-])cc3)C(=O)O2)cc1` (centres unmarked) [L1-H6, (E)-{2-(Hydroxymethyl)-4-[(4-nitrophenyl)methylene]-5-oxo-2-2,3-dihydrofuryl}methyl 4-methoxybenzoate], the “Ratio Ki crude/Ki pure” value in data set [2] (setting [9]) is reported as 2.7.

On to `CCCC(CCC)C(=O)OCC1(CO)C/C(=C\c2ccc(F)c(Br)c2)C(=O)O1` (centres unmarked) [L2-B12, (E)-{4-[(3-Bromo-4-fluorophenyl)methylene]-2-(hydroxymethyl)-5-oxo-2-2,3-dihydrofuryl}methyl 2-propylpentanoate], for which the “induction of cell motility” value in data set [1] is “very weak effect on cell motility”. Besides, in data set [2], the Ki (as a rule, the equilibrium dissociation constant of an inhibitor or competing ligand from its target) is approximately 2 nM. In addition, the “Ratio Ki crude/Ki pure” value in data set [2] (setting [8]) came to 3.0. Consider `CC(C)(C)C(=O)OCC1(CO)C/C(=C\c2ccc(F)c(Cl)c2)C(=O)O1` (centres unmarked) [L2-F10, (E)-{4-[(3-Chloro-4-fluorophenyl)methylene]-2-(hydroxymethyl)-5-oxo-2-2,3-dihydrofuryl}methyl 2,2-dimethylpropanoate], for which the “Ratio Ki crude/Ki pure” value in data set [2] (setting [8]) came out at 1.8. As to `COc1ccc(/C=C2\CC(CO)(COC(=O)c3c(C)cc(C)cc3C)OC2=O)cc1` (centres unmarked) [L1-F11, (E)-{2-(Hydroxymethyl)-4-[(4-methoxyphenyl)methylene]-5-oxo-2-2,3-dihydrofuryl}methyl 2,4,6-trimethylbenzoate], the “Ratio Ki crude/Ki pure” value in data set [2] (setting [9]) stood at 32.0. As for `CCCCCC/C=C1/CC(CO)(COC(=O)c2c(C(C)C)cc(C(C)C)cc2C(C)C)OC1=O` (centres unmarked) [L1-A12, (Z)-[4-Heptylidene-2-(hydroxymethyl)-5-oxo-2-2,3-dihydrofuryl]methyl 2,4,6-tris(methylethyl)benzoate], the “Ratio Ki crude/Ki pure” value in data set [2] (setting [10]) amounted to 50.4. In the case of `CC(C)C(=O)OCC1(CO)C/C(=C/c2ccccc2C(F)(F)F)C(=O)O1` (centres unmarked) [L2-A1, (Z)-(2-(Hydroxymethyl)-5-oxo-4-{[2-(trifluoromethyl)phenyl]-methylene}-2-2,3-dihydrofuryl)methyl 2-methylpropanoate], in data set [2] (Library 2, pure sample = Z-isomer), the “Ratio Ki crude/Ki pure” value was 0.51. In the case of `CCCCC(/C=C1/CC(CO)(COC(=O)c2ccc(N(C)C)cc2)OC1=O)CC` (centres unmarked) [L1-B5, (Z)-[4-(2-Ethylhexylidene)-2-(hydroxymethyl)-5-oxo-2-2,3-dihydrofuryl]methyl 4-(dimethylamino)benzoate], the “Ratio Ki crude/Ki pure” value in data set [2] (setting [10]) is recorded as 3.4.

Turning to `CCCCC(/C=C1/CC(CO)(COC(=O)c2ccc([N+](=O)[O-])cc2)OC1=O)CC` (centres unmarked) [L1-B8, (Z)-[4-(2-Ethylhexylidene)-2-(hydroxymethyl)-5-oxo-2-2,3-dihydrofuryl]methyl 4-nitrobenzoate], in data set [2] (setting [10]), the “Ratio Ki crude/Ki pure” value was found to be 1.4. Take `CCCC(CCC)C(=O)OCC1(CO)C/C(=C\c2ccc(F)c(Cl)c2)C(=O)O1` (centres unmarked) [L2-B10, (E)-{4-[(3-Chloro-4-fluorophenyl)methylene]-2-(hydroxymethyl)-5-oxo-2-2,3-dihydrofuryl}methyl 2-propylpentanoate]: the “Ratio Ki crude/Ki pure” value in data set [2] (setting [8]) was 3.8. For `CCCCC(CC)C(=O)OCC1(CO)C/C(=C\c2ccc(N(C)C)cc2)C(=O)O1` (centres unmarked) [L1-E2, (E)-(4-{[4-(Dimethylamino)phenyl]methylene}-2-(hydroxymethyl)-5-oxo-2-2,3-dihydrofuryl)methyl 2-ethylhexanoate], the “Ratio Ki crude/Ki pure” value in data set [2] (setting [9]) was 7.4. On the same count and under the same terms, for `O=C1OC(CO)(COC(=O)c2ccc([N+](=O)[O-])cc2)C/C1=C\c1ccc([N+](=O)[O-])cc1` (centres unmarked) [L1-H8, (E)-{2-(Hydroxymethyl)-4-[(4-nitrophenyl)methylene]-5-oxo-2-2,3-dihydrofuryl}methyl 4-nitrobenzoate] the value was 5.2. With `CCCCC(CC)C(=O)OCC1(CO)C/C(=C\c2ccc(Cl)cc2)C(=O)O1` (centres unmarked) [L2-C8, (E)-{4-[(4-Chlorophenyl)methylene]-2-(hydroxymethyl)-5-oxo-2-2,3-dihydrofuryl}methyl 2-ethylhexanoate], the “AP-1 activation” value in data set [4] is recorded as “able to induce AP-1 activation”. In data set [2] (setting [8]), the “Ratio Ki crude/Ki pure” value is given as 4.3. Further, in data set [6], the “transforming activity” value was “significant transforming activity”.

`CCCC(CCC)C(=O)OCC1(CO)C/C(=C\c2ccc(F)cc2)C(=O)O1` (centres unmarked) [L2-B7, (E)-{4-[(4-Fluorophenyl)methylene]-2-(hydroxymethyl)-5-oxo-2-2,3-dihydrofuryl}methyl 2-propylpentanoate]: the “AP-1 activation” value in data set [4] is recorded as “very strong AP-1 transcription factor activation”. Besides, the “Ratio Ki crude/Ki pure” value in data set [2] (setting [8]) was found to be 3.0. In data set [5], the induction of apoptosis result is “induction of apoptosis”. For the same compound, in data set [6], the “transforming activity” value was “minimal transforming properties”. Take `COc1ccc(C(=O)OCC2(CO)C/C(=C\c3ccc(N(C)C)cc3)C(=O)O2)cc1` (centres unmarked) [L1-E6, (E)-(4-{[4-(Dimethylamino)phenyl]methylene}-2-(hydroxymethyl)-5-oxo-2-2,3-dihydrofuryl)methyl 4-methoxybenzoate]: the “Ratio Ki crude/Ki pure” value in data set [2] (setting [9]) is listed as 8.7. The “α-secretase activity (sAPPα) relative to untreated cells (100%)” value in data set [7] was found to be 177%.

Regarding `CN(C)c1ccc(/C=C2\CC(CO)(COC(=O)c3ccc([N+](=O)[O-])cc3)OC2=O)cc1` (centres unmarked) [L1-E8, (E)-(4-{[4-(Dimethylamino)phenyl]methylene}-2-(hydroxymethyl)-5-oxo-2-2,3-dihydrofuryl)methyl 4-nitrobenzoate], the “Ratio Ki crude/Ki pure” value in data set [2] (setting [9]) was 5.8. Regarding “(E)-{4-[(3-Chloro-4-fluorophenyl)methylene]-2-(hydroxymethyl)-5-oxo-2-2,3-dihydrofuryl}methyl 2-propylpentanoate [L2-B11]”, the “Ratio Ki crude/Ki pure” value in data set [2] (setting [8]) amounted to 6.3. Moreover, the Ki in data set [2] (read-out: Pure Sample Ki, Library 2 pure compound, E-isomer) came to 3.38 ± 0.15 nM.
